Assay results: ChEMBL document CHEMBL3091303, “1,3-Dialkyl-substituted tetrahydropyrimido[1,2-f]purine-2,4-diones as multiple target drugs for the potential treatment of neurodegenerative diseases” (Bioorg Med Chem, 2013)

Key:
Adenosine receptor A1 [1] = target: T1, Adenosine receptor A1 (Rattus norvegicus, UniProt P25099); assay: Displacement of [3H]CCPA from adenosine A1 receptor in rat brain cortex; format: tissue-based
T1 sequence (P25099 whole entry): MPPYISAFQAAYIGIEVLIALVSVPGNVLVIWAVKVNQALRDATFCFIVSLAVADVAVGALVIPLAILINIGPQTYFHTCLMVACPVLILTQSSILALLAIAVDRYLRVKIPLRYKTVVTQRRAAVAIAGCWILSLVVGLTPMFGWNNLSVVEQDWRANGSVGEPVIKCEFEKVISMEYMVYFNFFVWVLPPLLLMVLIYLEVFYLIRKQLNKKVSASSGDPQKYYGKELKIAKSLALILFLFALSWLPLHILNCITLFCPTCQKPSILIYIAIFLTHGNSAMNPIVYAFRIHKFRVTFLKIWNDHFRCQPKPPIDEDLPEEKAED
Method in brief: (§1)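 Radioligand binding to rat A1 receptors in rat brain cortical membrane preparations. Values are given as Ki, or as % inhibition of radioligand binding at the indicated concentration.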

Adenosine receptor A2a [2] = target: T2, Adenosine receptor A2a (Rattus norvegicus, UniProt P30543); assay: Displacement of [3H]MSX-2 from adenosine A2A receptor in rat brain striatum; format: tissue-based
T2 sequence (P30543 whole entry): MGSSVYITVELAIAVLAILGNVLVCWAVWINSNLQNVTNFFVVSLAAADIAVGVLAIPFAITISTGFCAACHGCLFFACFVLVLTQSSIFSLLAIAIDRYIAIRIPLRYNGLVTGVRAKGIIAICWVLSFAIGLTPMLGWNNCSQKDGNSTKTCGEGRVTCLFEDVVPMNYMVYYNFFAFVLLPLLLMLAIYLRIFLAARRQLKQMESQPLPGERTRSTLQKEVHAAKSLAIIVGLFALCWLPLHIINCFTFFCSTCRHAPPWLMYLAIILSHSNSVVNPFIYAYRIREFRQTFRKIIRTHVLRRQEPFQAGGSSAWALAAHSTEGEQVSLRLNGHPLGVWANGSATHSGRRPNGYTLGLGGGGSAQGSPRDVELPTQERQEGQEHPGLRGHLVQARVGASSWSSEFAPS

Adenosine receptor A1 [3] = target: T1, Adenosine receptor A1; assay: Binding affinity to rat adenosine A1 receptor
[4] = target: T3, Amine oxidase [flavin-containing] B (Homo sapiens, UniProt P27338); assay: Inhibition of human MAO-B
T3 sequence (P27338 whole entry): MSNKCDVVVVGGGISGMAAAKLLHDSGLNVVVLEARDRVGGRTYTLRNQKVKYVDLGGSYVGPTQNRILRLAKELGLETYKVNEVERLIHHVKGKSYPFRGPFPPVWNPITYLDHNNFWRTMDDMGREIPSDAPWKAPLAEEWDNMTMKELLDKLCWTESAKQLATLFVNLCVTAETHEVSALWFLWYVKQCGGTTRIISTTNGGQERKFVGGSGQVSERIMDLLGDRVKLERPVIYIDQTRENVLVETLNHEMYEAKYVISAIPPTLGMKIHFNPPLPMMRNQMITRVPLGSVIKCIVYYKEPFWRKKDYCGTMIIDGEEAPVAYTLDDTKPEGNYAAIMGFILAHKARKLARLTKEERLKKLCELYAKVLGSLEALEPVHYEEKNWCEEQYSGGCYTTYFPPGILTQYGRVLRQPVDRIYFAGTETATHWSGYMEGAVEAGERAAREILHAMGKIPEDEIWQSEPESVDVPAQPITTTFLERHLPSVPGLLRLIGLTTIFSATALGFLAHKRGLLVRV

Adenosine receptor A3 [5] = target: T4, Adenosine receptor A3 (Homo sapiens, UniProt P0DMS8); assay: Displacement of [3H]PSB-11 from human adenosine A3 receptor expressed in CHO cells; format: cell-based
T4 sequence (P0DMS8 whole entry): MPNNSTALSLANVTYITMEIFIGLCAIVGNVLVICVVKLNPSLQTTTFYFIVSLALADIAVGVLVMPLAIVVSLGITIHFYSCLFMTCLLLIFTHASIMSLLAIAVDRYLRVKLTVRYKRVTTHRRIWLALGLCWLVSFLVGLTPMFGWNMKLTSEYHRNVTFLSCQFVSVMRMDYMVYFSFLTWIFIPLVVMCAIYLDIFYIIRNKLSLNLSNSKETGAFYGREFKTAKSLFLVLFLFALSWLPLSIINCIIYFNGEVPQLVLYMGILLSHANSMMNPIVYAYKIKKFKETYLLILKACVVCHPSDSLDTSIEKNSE

Adenosine receptor A2a [6] = target: T2, Adenosine receptor A2a; assay: Binding affinity to rat adenosine A2A receptor
[7] = target: T5, Amine oxidase [flavin-containing] A (Homo sapiens, UniProt P21397); assay: Inhibition of human MAO-A
T5 sequence (P21397 whole entry): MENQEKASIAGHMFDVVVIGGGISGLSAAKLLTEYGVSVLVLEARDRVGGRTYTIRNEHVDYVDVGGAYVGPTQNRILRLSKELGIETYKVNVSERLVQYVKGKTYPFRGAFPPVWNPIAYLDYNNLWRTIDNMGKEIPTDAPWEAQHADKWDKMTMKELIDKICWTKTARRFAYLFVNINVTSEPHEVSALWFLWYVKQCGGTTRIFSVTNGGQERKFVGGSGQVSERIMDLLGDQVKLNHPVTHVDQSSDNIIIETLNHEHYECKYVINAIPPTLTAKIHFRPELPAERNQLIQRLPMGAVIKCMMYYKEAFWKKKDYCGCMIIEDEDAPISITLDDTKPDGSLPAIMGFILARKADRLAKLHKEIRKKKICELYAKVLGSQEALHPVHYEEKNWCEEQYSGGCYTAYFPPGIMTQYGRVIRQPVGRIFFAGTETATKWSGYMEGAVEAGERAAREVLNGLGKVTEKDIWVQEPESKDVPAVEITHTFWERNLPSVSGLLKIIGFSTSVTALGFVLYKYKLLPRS
Method in brief: (§2)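 Human MAO-A and MAO-B inhibition, screened first at a test concentration of 10 µM.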

Adenosine receptor A3 [8] = target: T6, Adenosine receptor A3 (Rattus norvegicus, UniProt P28647); assay: Binding affinity to rat adenosine A3 receptor
T6 sequence (P28647 whole entry): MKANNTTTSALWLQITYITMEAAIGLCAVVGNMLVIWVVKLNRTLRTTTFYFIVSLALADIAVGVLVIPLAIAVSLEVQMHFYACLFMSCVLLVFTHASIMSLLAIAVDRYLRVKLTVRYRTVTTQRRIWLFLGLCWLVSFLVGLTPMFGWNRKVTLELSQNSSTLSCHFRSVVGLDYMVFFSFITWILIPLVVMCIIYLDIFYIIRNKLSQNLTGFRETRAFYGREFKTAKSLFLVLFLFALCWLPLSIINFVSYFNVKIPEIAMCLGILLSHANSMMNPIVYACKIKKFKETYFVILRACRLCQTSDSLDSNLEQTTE

[9] = target: T7, MAO-A (amine oxidase [flavin-containing] A) (Homo sapiens, UniProt P21397); assay: Inhibition of human MAO-A at 10 uM relative to control; method in brief: as §2
T7 sequence (P21397 whole entry): T5 sequence (P21397 whole entry)

[10] = Ratio of Ki for human adenosine A1 receptor to Ki for adenosine A1 receptor in rat brain cortex; format: tissue-based
[11] = target: T8, Adenosine receptor A3 (Homo sapiens) (UniProt P0DMS8); assay: Displacement of [3H]PSB-11 from human adenosine A3 receptor expressed in CHO cells relative to control; format: cell-based; set-up: concentration or dose not given beside the values; settings: concentration not given here
T8 sequence (whole entry): T4 sequence (P0DMS8 whole entry)

[12] = target: T9, MAO-B (amine oxidase [flavin-containing] B) (Homo sapiens, UniProt P27338); assay: Inhibition of human MAO-B at 10 uM relative to control; method in brief: as §2
T9 sequence (P27338 whole entry): T3 sequence (P27338 whole entry)

Adenosine receptor A1 [13] = target: T10, Adenosine receptor A1 (Homo sapiens, UniProt P30542); assay: Displacement of [3H]CCPA from human adenosine A1 receptor expressed in CHO cells; format: cell-based
T10 sequence (P30542 whole entry): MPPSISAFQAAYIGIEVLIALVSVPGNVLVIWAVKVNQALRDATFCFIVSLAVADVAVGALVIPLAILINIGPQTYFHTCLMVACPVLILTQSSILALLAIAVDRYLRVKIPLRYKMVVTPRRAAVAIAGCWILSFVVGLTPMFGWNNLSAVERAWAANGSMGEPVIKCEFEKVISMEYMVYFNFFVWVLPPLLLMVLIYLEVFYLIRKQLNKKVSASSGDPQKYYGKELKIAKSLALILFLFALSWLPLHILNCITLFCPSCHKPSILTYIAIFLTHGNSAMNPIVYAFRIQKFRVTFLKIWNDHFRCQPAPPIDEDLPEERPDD
Method in brief: (§3)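 Radioligand binding to human receptors recombinantly expressed in Chinese hamster ovary (CHO) cells. Results are Ki, or % inhibition of radioligand binding at the indicated concentration.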

[14] = target: T11, Adenosine receptor A2b (Homo sapiens) (UniProt P29275); assay: Displacement of [3H]PSB-603 from human adenosine A2B receptor relative to control; set-up: concentration or dose not given beside the values; settings: concentration not given here
T11 sequence (whole entry): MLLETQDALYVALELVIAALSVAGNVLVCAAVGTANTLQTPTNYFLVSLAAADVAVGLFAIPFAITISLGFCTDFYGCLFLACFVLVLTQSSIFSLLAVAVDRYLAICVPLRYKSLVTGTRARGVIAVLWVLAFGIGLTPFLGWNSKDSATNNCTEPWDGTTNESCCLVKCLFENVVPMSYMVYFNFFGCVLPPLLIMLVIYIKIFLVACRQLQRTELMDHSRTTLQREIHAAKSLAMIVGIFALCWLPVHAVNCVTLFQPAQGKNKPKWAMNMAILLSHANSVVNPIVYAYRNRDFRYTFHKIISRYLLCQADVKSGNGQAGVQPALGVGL

Adenosine receptor A2b = target: T12, Adenosine receptor A2b (Homo sapiens, UniProt P29275); assay: Displacement of [3H]PSB-603 from human adenosine A2B receptor
T12 sequence (P29275 whole entry): T11 sequence (whole entry)

Adenosine receptor A2a [15] = target: T13, Adenosine receptor A2a (Homo sapiens, UniProt P29274); assay: Binding affinity to human adenosine A2A receptor
T13 sequence (P29274 whole entry): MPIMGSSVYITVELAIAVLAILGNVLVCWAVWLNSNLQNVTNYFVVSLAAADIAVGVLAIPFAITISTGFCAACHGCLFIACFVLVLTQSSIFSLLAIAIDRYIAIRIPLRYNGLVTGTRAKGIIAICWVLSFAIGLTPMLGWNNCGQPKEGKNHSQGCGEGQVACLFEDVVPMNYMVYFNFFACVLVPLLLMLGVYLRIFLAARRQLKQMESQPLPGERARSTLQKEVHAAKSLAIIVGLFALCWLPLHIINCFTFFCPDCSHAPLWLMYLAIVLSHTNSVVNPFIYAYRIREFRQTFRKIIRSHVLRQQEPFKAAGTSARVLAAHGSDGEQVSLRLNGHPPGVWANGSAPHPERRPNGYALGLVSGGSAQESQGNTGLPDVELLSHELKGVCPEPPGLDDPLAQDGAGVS

Adenosine receptor A2a [16] = target: T13, Adenosine receptor A2a; assay: Displacement of [3H]MSX-2 from human adenosine A2A receptor expressed in CHO cells; format: cell-based; method in brief: as §3
[17] = target: T14, Adenosine receptor A1 (Homo sapiens) (UniProt P30542); assay: Displacement of [3H]CCPA from human adenosine A1 receptor expressed in CHO cells relative to control; format: cell-based; settings: concentration not given here; method in brief: as §3
T14 sequence (whole entry): T10 sequence (P30542 whole entry)

[18] = target: T15, Adenosine receptor A1 (Rattus norvegicus) (UniProt P25099); assay: Displacement of [3H]CCPA from adenosine A1 receptor in rat brain cortex relative to control; format: tissue-based; set-up: concentration or dose not given beside the values; settings: concentration not given here; method in brief: as §1
T15 sequence (whole entry): T1 sequence (P25099 whole entry)

Compound | Ki (Adenosine receptor A1 [1]) [nM] | Ki (Adenosine receptor A2a [2]) [µM] | Ki (Adenosine receptor A1 [3]) [µM] | IC50 [4] [µM] | Ki (Adenosine receptor A3 [5]) [µM] | Ki (Adenosine receptor A2a [6]) [µM] | IC50 [7] [µM] | Ki (Adenosine receptor A3 [8]) [µM] | inhibition at 10 µM [9] [%] | Ratio Ki [10] | inhibition [11] [%] | inhibition at 10 µM [12] [%] | Ki (Adenosine receptor A1 [13]) [µM] | inhibition [14] [%] | Ki (Adenosine receptor A2b) [nM] | Ki (Adenosine receptor A2a [15]) [nM] | Ki (Adenosine receptor A2a [16]) [nM] | inhibition [17] [%] | inhibition [18] [%]
C#CCn1c(=O)c2c(ncn2C)n(C)c1=O | 11000 | 5.6 | 11 | > 10 | > 10 | 5.6 | > 10 | > 10 | 3 | – | – | – | – | – | – | – | – | – | –
C#CCn1c(=O)c2c(nc3n2CCCN3c2cccc(OC)c2)n(C)c1=O | 469 | 3.03 | – | > 10 | > 1 | – | – | – | – | > 10 | 20 | 36 | 9.49 | 8 | > 1000 | – | – | – | –
C#CCn1c(=O)c2c(nc(/C=C/c3cccc(OC)c3)n2C)n(CCCO)c1=O | – | – | – | – | – | – | – | – | – | – | – | – | – | – | – | 5.38 | 5.38 | – | –
C#CCn1c(=O)c2c(nc3n2CCCN3CCc2ccccc2)n(C)c1=O | 632 | 0.827 | – | > 10 | > 1 | – | – | – | – | 18 | 10 | 2 | 11.6 | 3 | > 1000 | – | 1200 | – | –
Cn1c(=O)c2c(nc3n2CCCN3Cc2ccc(Cl)cc2)n(C)c1=O | > 25000 | 7.23 | – | 0.218 | > 10 | – | > 10 | – | 14 | – | 36 | – | > 10 | 1 | > 1000 | – | – | 29 | 27
